Where “and” joins values, the source holds several entries; their conditions need not be identical. Equal entries are not always repeated.
Tested on: U2OS
Experiment: Multiplex assay against U2OS
Type: toxicity, cell-based
Settings: human
Outline: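 With compound added, live cells were imaged on a CQ1 microscope at 37°C and 5% CO2; staining with Hoechst33342, BioTracker Green Microtubule Cytoskeleton Dye, MitoTracker Red and Annexin V Alexa Fluor 680 had been done at seeding. The CellPathfinder machine-learning gating scheme split cells into Hoechst high-intensity objects or normal cells, normal cells into healthy, pyknosed or fragmented nuclei, and pyknosed cells into mitotic or apoptotic. The tubulin, mitochondrial-mass and membrane-permeability phenotypes are per cents of healthy-nucleus cells.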

[1] = 12 h, 1 µM, compound concentration 1 uM
[2] = 12 h, 10 µM, compound concentration 10 uM
[3] = 24 h, 1 µM, compound concentration 1 uM
[4] = 24 h, 10 µM, compound concentration 10 uM
[5] = 48 h, 1 µM, compound concentration 1 uM
[6] = 48 h, 10 µM, compound concentration 10 uM

CC(C)[C@H](C(=O)Nc1ccc(C(=O)NO)cc1)c1ccccc1 [AR-42]
Population Apoptotic (%) [1]: 27.71% and 34.88%
Population Fragmented Nuclei (%) [1]: 2.59% and 3.95%
Population Healthy Nuclei (%) [1]: 77.88% and 71.75%
Population Hoechst High Intensity Objects (%) [1]: 0%
Population Membrane Permeable-Phenotype (%) [1]: 0.6% and 1.57%
Population Mitochondria Different-Phenotype (%) [1]: 0.3% and 7.87%
Population Mitotic Cells (%) [1]: 72.29% and 65.12%
Population Normal (%) [1]: 100%
Population Pyknosed Nuclei (%) [1]: 19.53% and 24.29%
Population Tubulin-Different-Phenotype (%) [1]: 0.6% and 0%
Total Cell Count [1]: 425 and 177
Population Apoptotic (%) [2]: 22.08% and 11.11%
Population Fragmented Nuclei (%) [2]: 2.31% and 1.96%
Population Healthy Nuclei (%) [2]: 75.5% and 80.39%
Population Hoechst High Intensity Objects (%) [2]: 0%
Population Membrane Permeable-Phenotype (%) [2]: 0.38% and 3.25%
Population Mitochondria Different-Phenotype (%) [2]: 0% and 2.44%
Population Mitotic Cells (%) [2]: 77.92% and 88.89%
Population Normal (%) [2]: 100%
Population Pyknosed Nuclei (%) [2]: 22.19% and 17.65%
Population Tubulin-Different-Phenotype (%) [2]: 0.76% and 0.81%
Total Cell Count [2]: 347 and 153
Population Apoptotic (%) [3]: 34.74% and 52.56%
Population Fragmented Nuclei (%) [3]: 5.86% and 12.17%
Population Healthy Nuclei (%) [3]: 51.35% and 46.56%
Population Hoechst High Intensity Objects (%) [3]: 0%
Population Membrane Permeable-Phenotype (%) [3]: 1.75% and 5.68%
Population Mitochondria Different-Phenotype (%) [3]: 0% and 5.68%
Population Mitotic Cells (%) [3]: 65.26% and 47.44%
Population Normal (%) [3]: 100%
Population Pyknosed Nuclei (%) [3]: 42.79% and 41.27%
Population Tubulin-Different-Phenotype (%) [3]: 4.82% and 3.41%
Total Cell Count [3]: 444 and 189
Population Apoptotic (%) [4]: 38.59% and 30.67%
Population Fragmented Nuclei (%) [4]: 5.97% and 3.36%
Population Healthy Nuclei (%) [4]: 39.1% and 46.31%
Population Hoechst High Intensity Objects (%) [4]: 0%
Population Membrane Permeable-Phenotype (%) [4]: 3.82% and 5.8%
Population Mitochondria Different-Phenotype (%) [4]: 0% and 2.9%
Population Mitotic Cells (%) [4]: 61.41% and 69.33%
Population Normal (%) [4]: 100%
Population Pyknosed Nuclei (%) [4]: 54.93% and 50.34%
Population Tubulin-Different-Phenotype (%) [4]: 6.87% and 8.7%
Total Cell Count [4]: 335 and 149
Population Apoptotic (%) [5]: 73.08% and 85.05%
Population Fragmented Nuclei (%) [5]: 10.42% and 6.52%
Population Healthy Nuclei (%) [5]: 25.06% and 35.33%
Population Hoechst High Intensity Objects (%) [5]: 0.25% and 0%
Population Membrane Permeable-Phenotype (%) [5]: 14.85% and 23.08%
Population Mitochondria Different-Phenotype (%) [5]: 0% and 10.77%
Population Mitotic Cells (%) [5]: 26.92% and 14.95%
Population Normal (%) [5]: 99.75% and 100%
Population Pyknosed Nuclei (%) [5]: 64.52% and 58.15%
Population Tubulin-Different-Phenotype (%) [5]: 30.69% and 30.77%
Total Cell Count [5]: 404 and 184
Population Apoptotic (%) [6]: 83.05% and 91.57%
Population Fragmented Nuclei (%) [6]: 2.34% and 3.4%
Population Healthy Nuclei (%) [6]: 38.46% and 40.14%
Population Hoechst High Intensity Objects (%) [6]: 0% and 0.68%
Population Membrane Permeable-Phenotype (%) [6]: 18.26% and 44.07%
Population Mitochondria Different-Phenotype (%) [6]: 0% and 1.69%
Population Mitotic Cells (%) [6]: 16.95% and 8.43%
Population Normal (%) [6]: 100% and 99.32%
Population Pyknosed Nuclei (%) [6]: 59.2% and 56.46%
Population Tubulin-Different-Phenotype (%) [6]: 34.78% and 18.64%
Total Cell Count [6]: 299 and 148

CCOC(=O)c1c(/C(C#N)=C\N)c2ccc(Cl)c(Cl)c2n1C
Population Apoptotic (%) [1]: 47.83% and 43.48%
Population Fragmented Nuclei (%) [1]: 0.85% and 4.7%
Population Healthy Nuclei (%) [1]: 89.38% and 79.87%
Population Hoechst High Intensity Objects (%) [1]: 0%
Population Membrane Permeable-Phenotype (%) [1]: 1.19% and 0.84%
Population Mitochondria Different-Phenotype (%) [1]: 0% and 5.88%
Population Mitotic Cells (%) [1]: 52.17% and 56.52%
Population Normal (%) [1]: 100%
Population Pyknosed Nuclei (%) [1]: 9.77% and 15.44%
Population Tubulin-Different-Phenotype (%) [1]: 0.95% and 0.84%
Population Apoptotic (%) [2]: 43.9% and 26.67%
Population Healthy Nuclei (%) [2]: 86.92% and 80.49%
Population Hoechst High Intensity Objects (%) [2]: 0%
Population Membrane Permeable-Phenotype (%) [2]: 0% and 3.64%
Population Mitochondria Different-Phenotype (%) [2]: 0% and 2.42%
Population Mitotic Cells (%) [2]: 56.1% and 73.33%
Population Normal (%) [2]: 100%
Population Pyknosed Nuclei (%) [2]: 11.17% and 7.32%
Population Tubulin-Different-Phenotype (%) [2]: 0.31% and 0%
Total Cell Count [2]: 367 and 205
Population Apoptotic (%) [3]: 38.46% and 52.38%
Population Fragmented Nuclei (%) [3]: 0.82% and 3.3%
Population Healthy Nuclei (%) [3]: 90.7% and 85.16%
Population Hoechst High Intensity Objects (%) [3]: 0%
Population Membrane Permeable-Phenotype (%) [3]: 0.9% and 3.87%
Population Mitochondria Different-Phenotype (%) [3]: 0% and 2.58%
Population Mitotic Cells (%) [3]: 61.54% and 47.62%
Population Normal (%) [3]: 100%
Population Pyknosed Nuclei (%) [3]: 8.48% and 11.54%
Population Tubulin-Different-Phenotype (%) [3]: 1.62% and 1.29%
Population Apoptotic (%) [4]: 49.09% and 33.33%
Population Fragmented Nuclei (%) [4]: 1.8% and 9.69%
Population Healthy Nuclei (%) [4]: 87.17% and 84.5%
Population Hoechst High Intensity Objects (%) [4]: 0%
Population Membrane Permeable-Phenotype (%) [4]: 0.46% and 1.38%
Population Mitochondria Different-Phenotype (%) [4]: 0% and 1.38%
Population Mitotic Cells (%) [4]: 50.91% and 66.67%
Population Normal (%) [4]: 100%
Population Pyknosed Nuclei (%) [4]: 11.02% and 5.81%
Population Tubulin-Different-Phenotype (%) [4]: 0.92% and 0.46%
Total Cell Count [4]: 499 and 258
Population Apoptotic (%) [5]: 46.46% and 70.83%
Population Fragmented Nuclei (%) [5]: 2.55% and 2.93%
Population Healthy Nuclei (%) [5]: 88.73% and 89.25%
Population Hoechst High Intensity Objects (%) [5]: 0%
Population Membrane Permeable-Phenotype (%) [5]: 0.6% and 3.28%
Population Mitochondria Different-Phenotype (%) [5]: 0% and 2.55%
Population Mitotic Cells (%) [5]: 53.54% and 29.17%
Population Normal (%) [5]: 100%
Population Pyknosed Nuclei (%) [5]: 8.71% and 7.82%
Population Tubulin-Different-Phenotype (%) [5]: 0.4% and 1.82%
Population Apoptotic (%) [6]: 37.84% and 47.83%
Population Fragmented Nuclei (%) [6]: 3.52% and 4.86%
Population Healthy Nuclei (%) [6]: 85.01% and 83.38%
Population Hoechst High Intensity Objects (%) [6]: 0%
Population Membrane Permeable-Phenotype (%) [6]: 1.09% and 0.92%
Population Mitochondria Different-Phenotype (%) [6]: 0% and 1.84%
Population Mitotic Cells (%) [6]: 62.16% and 52.17%
Population Normal (%) [6]: 100%
Population Pyknosed Nuclei (%) [6]: 11.48% and 11.76%
Population Tubulin-Different-Phenotype (%) [6]: 1.09% and 0%
Total Cell Count [6]: 967 and 391

Source: ChEMBL document CHEMBL5724801, “EUbOPEN Chemogenomics Library - Multiplex” (2024)
